In the RNAGym collection of RNA variant scans (doi:10.1126/science.aae0568):
Variants at the floor of the assay were thinned out.

B1: tRNA (parent)
chain: GUUCCGUUGGCGUAAUGGUAACGCGUCUCCCUCCUAAGGAGAAGACUGCGGGUUCGAGUCCCGUACGGAACG

Variants of: B1
Assay: yeast fitness relative to wild type (ratio to wild type); higher = fitter; tRNA-Arg(CCU), competitive growth, 37 C, YPD
Method in brief: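 Start and end populations of a pooled competition were compared by 100-nucleotide paired-end sequencing of gene amplicons. The Saccharomyces cerevisiae strains carried tRNA-Arg(CCU) gene variants at the native genomic locus, synthesised with a 3% per-site mutation rate at 69 sites, and competed in YPD at 37°C for 24 hours in six parallel replicates. Darwinian fitness relative to wild type was based on the change in genotype frequencies. Genotypes required ≥ 100 starting reads, and estimates < 0.5 were set to 0.5.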

Variant | yeast fitness
C5G A20C U28C C29A A36U A40U C49G G63C A70U | 0.579
C5G G9C A20U A21G C24G C27G G68A | ≤ 0.5
C5G G9A G25C C27U G56A | 0.6
C5G C49G G51A | ≤ 0.5
C5G A21C G51A G58A | ≤ 0.5
C5G C29U A43C | 0.537
C5G C11A A15G G18A C30G G68A | ≤ 0.5
C5G A14U G25A G56A G67A | ≤ 0.5
C5G A21G U32C A69C | ≤ 0.5
C5G C29A U53C C62A G67A | ≤ 0.5
C5G G6A A15G | ≤ 0.5
C5G C29G G41C A57U | ≤ 0.5
C5G C11U G25C | 0.571
C5G C30U C31G | 0.79
C5G A43C G67A | 0.565
C5G C11G A14U A15U A65G | ≤ 0.5
C5G A45C U64G | ≤ 0.5
C5G C33A C34G G50A | ≤ 0.5
C5G G6A U26C G52A | 0.619
C5G C55U A69U | ≤ 0.5
C5G A14U G18A A21U A42G G68A | 0.522
C5G A36C A42G | ≤ 0.5
C5G A21U G23A C29A A37U C61U | ≤ 0.5
C5G A21C A45G G68A | ≤ 0.5

Variant | yeast fitness
C5G G9C A43G | 0.667
C5G A43G A69C | 0.615
C5G C29U G44C | ≤ 0.5
C5G A45C A57U | ≤ 0.5
C5G A65U G67C | 0.569
C5G C11A A20C C22G C30U C31G C61A G67A | ≤ 0.5
C5G C11A A14G G25C C29G G56C A57C | ≤ 0.5
C5G C22U U26G U32A U35A A69C | ≤ 0.5
C5G A14U G67A A69G | 0.503
C5G C33A A37C C61U C62A | ≤ 0.5
C5G C22A U26C C33G G63A | ≤ 0.5
C5G C24U A43U C55U G68C | ≤ 0.5
C5G A21G C27G C34G A43C C46G A70U | 0.569
C5G C11A A20G U28C C33U A70C | ≤ 0.5
C5G G12A U28A A65G | 0.703
C5G C22U C31G C60A | ≤ 0.5
C5G A20C C27G C49U U53A | 0.568
C5G A37C A43G A45U G51C C62G | ≤ 0.5
C5G G10A A42G C55U A70C | ≤ 0.5
C5G A42U A70C | 0.681
C5G G9C A65U | 0.555
C5G G12C C24A C33G C49G A65G | 0.573
C5G C34A A36C A42G | ≤ 0.5
C5G C24A A42U A57C U64A | ≤ 0.5

Variant | yeast fitness
C5G C27U G51A | ≤ 0.5
C5G A20C G23A U54A | ≤ 0.5
C5G A70U | 0.812
C5G A70C | 0.905
C5G C24U G56C | ≤ 0.5
C5G C27G U32C C33U G56A A69U | ≤ 0.5
C5G A14G G17A U32C G56C C60G | 0.554
C5G G6A G50C | 0.608
C5G C31A A36C A43C C55G | 1.06
C5G C49G U53A | ≤ 0.5
C5G C22U C29G | 0.659
C5G C11U A14G G25C C29G | ≤ 0.5
C5G A20U G68C | ≤ 0.5
C5G G9C A42G | ≤ 0.5
C5G A45U A57U | 0.565
C5G C30A C31A C49U C55G | 0.544
C5G G10C A43U U54C | ≤ 0.5
C5G C55G A65C | 0.531
C5G C34G C49U G50A | ≤ 0.5
C5G C30U U32C G44C | ≤ 0.5
C5G C22A C33G U35A C55U | ≤ 0.5
C5G A42U G63A | 0.531
C5G A14U A20C A45G | ≤ 0.5
C5G C11U U47A G68C | ≤ 0.5

Variant | yeast fitness
C5G A42C A70C | 0.689
C5G A42C C60A | ≤ 0.5
C5G C30G C66A | ≤ 0.5
C5G C22A C31U G50U C60U | ≤ 0.5
C5G A15U U35A G50A U54G | ≤ 0.5
C5G C29A G58C U64G | 0.545
C5G C27G C55G | ≤ 0.5
C5G A36G G44C | 0.672
C5G A14G A21U A57U | ≤ 0.5
C5G A14G A36U | 0.647
C5G C30A A36G A45C A69U | ≤ 0.5
C5G C11G A20C C33U C34U C61G | 0.529
C5G C31G A42U | 0.623
C5G C22U A36C A42G | ≤ 0.5
C5G C30U A40G C55U | ≤ 0.5
C5G A37C A57U | ≤ 0.5
C5G C29A C30U U35A C55G G56C | ≤ 0.5
C5G A65C G68A | 0.671
C5G A21C A43U A70G | ≤ 0.5
C5G C27U G41C | ≤ 0.5
C5G A37U C46U | 0.536
C5G A20G G58C | 0.648
C5G G6A C29G | 0.533
C5G A69C A70U | 0.765

Variant | yeast fitness
C5G A43G G67U | 0.543
C5G A20U | 0.621
C5G G10C U35G G50A C55U A69C | 0.607
C5G A36U C61U | ≤ 0.5
C5G C49A U64C | 0.621
C5G C30A A40G A70U | ≤ 0.5
C5G C31U C49G | 0.576
C5G C11U C34A U47A | 0.528
C5G A14U G18A A21U A42C G48C | ≤ 0.5
C5G C29G C66A | ≤ 0.5
C5G C11U A21G C60A | ≤ 0.5
C5G G12A C49G G68C | ≤ 0.5
C5G C11G A40G | 0.556
C5G C24U C46A G68U | ≤ 0.5
C5G C31G A57C | 0.502
C5G A37G | 0.805
C5G C30U G67C | 0.938
C5G A15U A20U A40C G67A | 0.538
C5G A42C U54G | ≤ 0.5
C5G G9C A36G C46U | ≤ 0.5
C5G C66G | 0.781
C5G G12C A45C C46U C55U C62U | ≤ 0.5
C5G G9C G67A | ≤ 0.5
C5G A15G A21G G25C C33U | ≤ 0.5

Variant | yeast fitness
C5G C24G C34G C46U C61A A70U | ≤ 0.5
C5G C55A C62U | 0.546
C5G A14G | 0.999
C5G C61A G63C | ≤ 0.5
C5G A42U A57U U59A A69C | ≤ 0.5
C5G A21G G44A G58C | 0.616
C5G C11G G12A C46U | ≤ 0.5
C5G C34G C61A | ≤ 0.5
C5G G6A | 0.659
C5G A21U A43G C62A | ≤ 0.5
C5G C24G C27G C60U | 0.627
C5G C27U G44C G48C | ≤ 0.5
C5G A21U C29A U64C | ≤ 0.5
C5G C29U A37U G38C | ≤ 0.5
C5G A14U A36C C61G C62A A69C | ≤ 0.5
C5G A15G C27G U28A U32A A45G C46U G56C C61U | 0.736
C5G C61G A65C | ≤ 0.5
C5G C22A U26C C33G U64A G67C | 0.544
C5G C11A A40U U64C | 0.536
C5G A20U G51C C61G A65U A70C | 0.565
C5G C31U C33U A57U | ≤ 0.5
C5G C30G G38C G56C | 0.621
C5G A14C G18A A43G A45C C46U A69C | ≤ 0.5
C5G G9C A40C G58A | ≤ 0.5

Variant | yeast fitness
C5G G10A C11G U16G C33G C66U | ≤ 0.5
C5G A15C | 0.626
C5G A15U | 0.747
C5G C27U C34A G51A | ≤ 0.5
C5G C46G C49G C62A | ≤ 0.5
C5G C22U A37G G50C | ≤ 0.5
C5G C11A U16A A21U G67A | ≤ 0.5
C5G C30G C61G | ≤ 0.5
C5G A37C A42U | 0.533
C5G C61A C62U A65U A69C | ≤ 0.5
C5G C29U A40G A57G | ≤ 0.5
C5G C31U U32C | 0.659
C5G C66A A69G A70C | ≤ 0.5
C5G G6C A15G C62U A65C | 0.6
C5G A15C A21U C24U A57G G67U | ≤ 0.5
C5G A15G A21G G25C C33U G68A | ≤ 0.5
C5G A42C | 0.814
C5G A42U | 0.683
C5G C27U | 0.651
C5G C27A | 0.709
C5G A20C C24U C55U | ≤ 0.5
C5G A40U A42G U53A U54A | ≤ 0.5
C5G A21G C33A G68C A69U | ≤ 0.5
